Compound activity: PubChem, several laboratories
Shown are actives, neighbours in structure and some others; about 5% of the full set was active somewhere.
CSC inhib – blocks cancer stem cells | cancer stem cell-like cells viability, luminescence | inhibition, % at 7.5 µM | 1.1% of 300,000 active; in the data active means inhibition above about 75%; inconclusive means no clear call, values can overlap the other calls; tested in HMLE shEcad cells
UPR XBP1 act – adaptive UPR (XBP1) activation; CHO-XBP1 luciferase reporter, IRE1-XBP1 UPR activation, luminescence; percent of tunicamycin response, DMSO as zero; 0.33% of 330,000 active; activation, % at 20 µM; AID 463104;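 active means versus positive control, 20 µM dose yields 30% or more activation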;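 further: 100% = tunicamycin at 10 µg/mL and 0% = DMSO only wells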
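Material: CHO cell line with stable XBP1 luciferase reporter; schedule: 16-18 h cell attachment at 37 °C, then 6 h compound exposure; signal: glow luminescence from Steady-Glo reagent; medium: serum-containing F12 medium, 10% FBS; benchmarks: tunicamycin 10 µg/mL and vehicle-only wells; read-out: percent activation relative to tunicamycin reference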
T cruzi inh – blocks replication of Trypanosoma cruzi | T. cruzi beta-gal in NIH3T3, luminescence, 90 h | inhibition, % (test concentration not listed) | 1.4% of 300,000 active | AID 1885;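 active means mean inhibition across valid replicates above about 55%, limit read from the data; inconclusive means mean below that limit but half or more replicates reach it; inactive means mean below it, under half of replicates reach it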;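 further: signal also drops with host cell toxicity which is not excluded here; 0% = plate median of DMSO wells and 100% = zero luminescence signal; higher percent means less beta-gal luminescence so fewer parasites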
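Test system: β-gal T. cruzi (Tulahuen C4) inside NIH/3T3 cells / Quantity: 5,000 cells/well / Measured by: luminescence from GalScreen with 0.05% NP40, read after 60 min / Medium: DMEM plus 2% FBS / Measure: parasite load inhibition, % / Reagent: Tulahuen C4 trypomastigotes, 5000/well / Schedule: co-culture of at least 90 h after 3 h attachment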
Beta apoptosis – beta cell apoptosis inhibition | INS-1E cytokine-induced death, ATP luminescence, 48 h; percent of positive-control rescue, neutral wells zero | protection from apoptosis, % (test concentration not listed) | 0.8% of 300,000 active | AID 435005;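 active means Every replicate reaches about 75%, or at least half do and their mean reaches it too, limit read from the data; inconclusive means At least half of replicates reach the limit but their mean does not; inactive means Under half of replicates reach the limit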;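 further: 0% = cytokine-treated negative control wells and 100% = positive control rescue; higher means more ATP so stronger rescue from cytokine killing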
CHOP UPR activ – apoptotic UPR (CHOP) activation; CHO-CHOP luciferase reporter, luminescence; percent of tunicamycin response over DMSO baseline; activation, % at 10 µM; 0.34% of 330,000 active; AID 449763;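 active means at 10 µM dose, activation of 40% or more, normalized to positive control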;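 further: 100% = tunicamycin at 10 µg/mL and 0% = DMSO alone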
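Test system: CHO CHOP reporter cells. Input: 500 CHO-CHOP cells per well. Medium: F12 with 10% FBS. Technique: luciferase luminescence. Measure: percent activation relative to tunicamycin control. Dosing: 10 µM compound, 0.5% DMSO. Timing: 16-18 h cell attachment, then 6 h compound exposure, 37 °C.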
Mdm2 MdmX PPI – disrupts the human Mdm2-MdmX interaction; SaOS-2 split-luciferase Mdm2/MdmX complementation, luminescence; 3% of 330,000 active; AID 485346; inhibition, % at 8 µM;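 active means inhibition of at least 50% at 8 µM in the primary screen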
Mdm2-MdmX conf – human Mdm2/MdmX binding inhibition, confirmed. shares compounds with Mdm2 MdmX PPI. luminescent assay. inhibition, % at 8 µM. 55% of 10,000 active; in the data active means inhibition above about 40%
FLuc counter – inhibits full-length luciferase, flagging false Mdm2/MdmX hits | shares compounds with Mdm2 MdmX PPI | SaOS-2 full-length luciferase counterscreen, luminescence | inhibition, % at 8 µM | 77% of 6,200 active | AID 504607;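 active means mean inhibition at 8 µM reaching about 37%, which flags the compound as non-specific, limit read from the data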;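 further: p53-null SaOS-2 cells with luciferase driven by a doxycycline-inducible promoter; compound on cells about two nights before reading with doxycycline added after day one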
Numbers without * were called inactive; ? = inconclusive; . = no result shown.

SMILES | CSC inhib | UPR XBP1 act | T cruzi inh | Beta apoptosis | CHOP UPR activ | Mdm2 MdmX PPI | Mdm2-MdmX conf | FLuc counter
Cc1nnsc1-c1onc(C)c1C(=O)Nc1cc(Cl)cc(Cl)c1 | 25 | 1 | 23 | 77* | 2 | 76* | 16 | .
C=C1C(=O)O[C@@H]2C[C@@H](C)[C@@H]3C=CC(=O)[C@@]3(C)[C@@H](OC(C)=O)[C@H]12 | 85* | -9 | ? | 136* | -8 | 100* | 100* | 51*
N=c1ccn2c(n1)O[C@H]1[C@@H](CO)[C@H](O)O[C@H]12 | 56 | -5 | . | 9 | -2 | 69* | 61* | 43*
C#CCOCCOCCOCCNc1nc(N2CCN(C(=O)CCCCCCCCCCNC(=O)Cn3cc(C[C@@H](C)O)nn3)CC2)nc(N2CCN(C(=O)CCCCCCCCCCNC(=O)[C@@H]([C@H](C)O)n3cc(C)nn3)CC2)n1 | 158* | 2 | . | 52 | 3 | 54* | 18 | .
CCSc1ncc(Cl)c(C(=O)Nc2ccc(S(N)(=O)=O)cc2)n1 | 13 | 0 | ? | 3 | 1 | -3 | . | .
Cc1cccc(OCC(=O)NC(C)C(=O)N/N=C/c2c(OCc3ccccc3)ccc3ccccc23)c1 (stereo not drawn) | . | -2 | -62 | 5 | 3 | 76* | 36 | 69*
CC1(c2ccccc2)NC(=O)N(CC(=O)N2CCN(S(=O)(=O)c3c(F)cccc3F)CC2)C1=O (stereo not drawn) | 6 | -3 | . | 2 | -2 | 9 | . | .
CN1/C(=C\C(=O)Nc2ccc(Cl)cc2)C(C)(C)c2ccccc21 | 61 | -1 | 14 | -2 | 0 | 9 | . | .
CCCCCc1ccc(OCCC[n+]2ccccc2)c(CCCCC)c1 | 11 | 5 | 75* | 113* | 0 | 89* | 76* | 22
Cc1ccccc1OCC(O)Cn1c(=N)n(CCN2CCOCC2)c2ccccc21 (stereo not drawn) | 12 | 14 | -12 | -2 | -1 | 25 | . | .
CCc1cc2c(NCCN3CCCCC3)ncnc2s1 | 14 | 2 | -4 | -12 | -1 | 0 | . | .
c1ccc(N/N=C(\Cc2ncc[nH]2)c2ccccc2)cc1 | 2 | -1 | -1 | -7 | 1 | 15 | . | .
O=C1CC(c2ccc3c(c2)OCCO3)Oc2ccc([N+](=O)[O-])cc21 (stereo not drawn) | 77* | -9 | -9 | 9 | 0 | 72* | 72* | 144*
CCNc1cc(N2CCCC2)ccc1[N+](=O)[O-] | 10 | -2 | -2 | 2 | 2 | 51* | 9 | .
COc1cccc(/C=C/c2ccc3cccc(O)c3n2)c1 | 41 | -2 | ? | 50 | 16 | 62* | -143 | .
CC(C)N(CCCNC(=O)C1CCN(C(=O)c2cc3sccc3n2C)CC1)Cc1ccccc1 | 12 | 0 | 33 | -4 | 0 | 16 | . | .
CC(=O)c1ccc(Nc2nc(=O)c3cccnc3s2)cc1 | -2 | 4 | -10 | -7 | 1 | 5 | . | .
COc1ccc(-c2nc(NC(=O)c3ccccc3)sc2-c2ccc([N+](=O)[O-])cc2)cc1 | 27 | 3 | 10 | 3 | -1 | 64* | 10 | .
CCOC(=O)c1c(NC(C)=O)sc2c(OC)cccc12 | -12 | 1 | 27 | -7 | 3 | 31 | . | .
CCC1Oc2ccccc2N(CC(=O)NCCC2=CCCCC2)C1=O (stereo not drawn) | 10 | 1 | -7 | 2 | -2 | 60* | 9 | .
CN(C)/C=C/C(=O)c1ccc2noc(-c3ccccc3)c2c1 | 2 | 2 | -9 | -14 | -1 | 51* | 34 | .
CC(C)(C)N1C(=O)[C@H]2[C@@H](c3ccc(Br)cc3)N3C(=O)N(c4ccc(Br)cc4)C(=O)[C@@]3(Cc3ccccc3)[C@H]2C1=O | 14 | 2 | 36 | 13 | 1 | 83* | 89* | 36
CCC(=O)N(c1nnc(SCC(=O)Nc2ccccc2Cl)s1)C1CC1 | -23 | 0 | . | -3 | 1 | -33 | . | .
CCCOc1ccc(C(=O)NNC(=S)NC(=O)c2ccccc2)cc1 | 47 | 9 | 19 | 28 | -2 | 48 | . | .
O=C(Cn1ncc(Cl)c(Cl)c1=O)NC1CCCCC1 | . | -1 | . | -9 | 39 | 100* | 76* | 56*
SMILES | CSC inhib | UPR XBP1 act | T cruzi inh | Beta apoptosis | CHOP UPR activ | Mdm2 MdmX PPI | Mdm2-MdmX conf | FLuc counter
O=C(NCC(c1cccs1)N1CCOCC1)c1ccc(Cl)cc1 (stereo not drawn) | -7 | -1 | -15 | 3 | -2 | 44 | . | .
CC(C)n1cnc2c(N(C)c3ccccc3)nc(N(CCN(C)C)Cc3ccccc3)nc21 | 5 | 10 | 51 | 2 | 1 | 58* | 25 | .
COc1ccc(CC(=O)Oc2cc(C)ccc2C)cc1 | -14 | -2 | -12 | -9 | 1 | -13 | . | .
COc1cccc(CN2CCN(CC#Cc3ccccc3)CC2CCO)c1 (stereo not drawn) | . | -2 | 0 | . | 0 | -9 | . | .
Cc1ccc(-n2c(O)c(C=NCc3ccccn3)c3ccccc3c2=O)cc1C | -4 | 0 | 17 | 11 | -1 | 51* | 24 | .
Cc1ccc(CNC(=O)CN2C(=O)COc3ccc(C)cc32)cc1 | -9 | -2 | -2 | -3 | -1 | 5 | . | .
CC(C)CN(C(=O)c1cc(=O)[nH]c2ccccc12)c1c(N)n(Cc2ccccc2)c(=O)[nH]c1=O | -2 | -4 | -6 | -4 | 0 | 7 | . | .
COc1ccc(/C=N/Nc2cc(N3CCCC3)nc(N3CCCC3)n2)cc1 | 92* | -1 | 67* | 56 | 7 | 77* | 20 | .
O=C1NN(c2ccccc2)C(=O)/C1=C\c1ccccc1 | 8 | -5 | 2 | -5 | -1 | 1 | . | .
O=C(COC(=O)c1ccccc1Nc1cccc(C(F)(F)F)c1)NCc1ccco1 | 11 | -1 | -2 | -9 | 1 | 17 | . | .
COc1ccc(-c2cc(C(F)F)n3ncc(C(=O)Nc4cc(C)on4)c3n2)cc1 | 7 | 6 | -6 | 8 | 0 | 59* | 12 | .
Nc1nc(COc2ccccc2C=O)nc(Nc2ccccc2)n1 | 18 | 0 | 6 | 1 | 2 | 11 | . | .
Cc1c(NC(=O)c2cc(=O)[nH]c(=O)[nH]2)c(=O)n(-c2ccccc2)n1C | -6 | 1 | -3 | -3 | 1 | 4 | . | .
CCN(C(=O)c1cc2cccc(OC)c2oc1=O)C1CCCCC1 | -15 | 0 | 3 | -5 | -2 | 21 | . | .
CCOC(=O)/C=C/C(=O)Nc1ccc(S(=O)(=O)Nc2c(C)cc(C)cc2C)cc1 | 44 | 0 | -20 | -6 | 1 | 50* | 28 | .
CC(=O)Nc1ccc(Nc2cc(C(C)C)nc3c(-c4ccccc4)c(C)nn23)cc1 | 84* | 10 | 68* | . | 0 | 55* | 43* | 54*
